A selection: hits, their analogues and other compounds. The true share with any hit is near 5.7%.
T cruzi inh = blocks replication of Trypanosoma cruzi | T. cruzi beta-gal in NIH3T3, luminescence, 90 h | inhibition, % (concentration not given with the values) | hit rate 1.4% among 300,000;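 active = mean inhibition across valid replicates above about 55%, limit read from the data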;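 note: signal also drops with host cell toxicity which is not excluded here; 0% = plate median of DMSO wells and 100% = zero luminescence signal; higher percent means less beta-gal luminescence so fewer parasites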
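Incubation – ≥90 h infection period, 3 h prior cell attachment · System – NIH/3T3 fibroblasts plus reporter T. cruzi · Doses – compound pinned at 50 nL/well, DMSO · Read-out basis – percent inhibition of parasite-derived β-gal signal · Signal – luminescent β-galactosidase signal after 60 min lysis · Also added – 5000 T. cruzi trypomastigotes/well · Medium – Low-serum DMEM with 2% FBS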
SKKanGAS inh = blocks kanamycin growth of S. pyogenes SKKanGAS strain | BacTiter-Glo, 6 h | inhibition, % at 7.5 µM | hit rate 1.3% among 300,000 | AID 1662;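 active = mean replicate score, as percent of positive control median, at least 50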;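 note: strain carries kanamycin resistance gene driven by streptokinase promoter and grows in 40 µg/ml kanamycin; loss of luminescence reflects streptokinase promoter inhibition or plain growth inhibition; 0% = median of DMSO wells and 100% = positive control at its reference dose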
Beta apoptosis = blocks beta cell apoptosis | INS-1E cytokine-induced death, ATP luminescence, 48 h; percent of positive-control rescue, neutral wells zero | protection from apoptosis, % (no concentration beside the values) | hit rate 0.8% among 300,000 | AID 435005;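 active = Every replicate reaches about 75%, or at least half do and their mean reaches it too, limit read from the data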;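 note: 0% = cytokine-treated negative control wells and 100% = positive control rescue; higher means more ATP so stronger rescue from cytokine killing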
CSC inhib = blocks cancer stem cells | inhibition, % at 7.5 µM | AID 2717 | cancer stem cell-like cells viability, luminescence | hit rate 1.1% among 300,000; in the data active = inhibition above about 75%; tested in HMLE shEcad cells
Calb FLC = C. albicans growth modulation with fluconazole; AID 1979; hit rate 0.57% among 300,000; growth inhibition, % (concentration not given with the values); C. albicans CaCi-2 + fluconazole, Alamar Blue growth, 48 h;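 active = growth inhibition above about 58% in most replicates, limit read from the data, passing the limit was not always enough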;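 note: all wells also contain fluconazole at 8 µg/ml as a sub-toxic cotreatment; 0% = median of DMSO wells and 100% = median of geldanamycin control wells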
Mdm2 MdmX PPI = inhibitors of human Mdm2/MdmX interaction | O15151+Q00987 | SaOS-2 split-luciferase Mdm2/MdmX complementation, luminescence | inhibition, % at 8 µM | hit rate 3% among 330,000;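 active = inhibition of at least 50% at 8 µM in the primary screen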
Mdm2-MdmX conf = confirmation of human Mdm2/MdmX interaction inhibitors. shares compounds with Mdm2 MdmX PPI. Mdm2-MdmX binding, luminescent assay. inhibition, % at 8 µM. hit rate 55% among 10,000. AID 489028; in the data active = inhibition above about 40%
Full FLuc ctr = counter-screen for Mdm2/MdmX inhibitors: full-length luciferase; inhibition, % at 8 µM; SaOS-2 full-length luciferase counterscreen, luminescence; shares compounds with Mdm2 MdmX PPI; hit rate 77% among 6,200;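 active = mean inhibition at 8 µM reaching about 37%, which flags the compound as non-specific, limit read from the data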;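 note: p53-null SaOS-2 cells with luciferase driven by a doxycycline-inducible promoter; compound on cells about two nights before reading with doxycycline added after day one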
* hit, by the source's call; . = no result given; + = active, no number.

SMILES | T cruzi inh | SKKanGAS inh | Beta apoptosis | CSC inhib | Calb FLC | Mdm2 MdmX PPI | Mdm2-MdmX conf | others
COc1cc2c(cc1NC(=O)COCC(=O)O)oc1ccccc12 | -9 | -3 | -7 | -1 | 11 | 17 | .
CCCCCCCCCCCCCCCC[n+]1ccc(/C=N/O)cc1 | . | . | 123* | 100* | . | 97* | 100* | Full FLuc ctr=7
Cc1ccc(CSc2nc3ccccc3cc2C=O)cc1 | -15 | 6 | 39 | 70 | 11 | 64* | 65* | Full FLuc ctr=80*
Cc1cccc(C=Nc2ccccc2C(N)=O)c1 | -11 | 3 | 8 | -1 | -11 | 42 | .
CC1CCCCN1C(=O)COC(=O)C1CCN(S(=O)(=O)c2ccc3c(c2)OCCO3)CC1 (stereo not drawn) | 2 | -1 | 0 | -2 | 3 | 21 | .
O=[N+]([O-])c1cc([N+](=O)[O-])c2cccnc2c1Oc1ccccc1O | 8 | 21 | -3 | 20 | 6 | . | .
NS(=O)(=O)c1ccc(NC(=O)c2ccc(S(=O)(=O)N3CCCCCC3)cc2)cc1 | . | . | -3 | -14 | . | -2 | .
COc1ccc(-c2c[n+]3c(n2-c2c(C)n(C)n(-c4ccccc4)c2=O)CCCCC3)cc1 | -28 | -3 | -4 | -9 | -31 | -1 | .
Nn1c(-c2ccccc2)nc2cc(Cl)ccc2c1=O | -11 | -2 | -2 | -9 | -3 | -2 | .
COc1cccc(-n2nc(C#N)c(Cl)cc2=O)c1 | 33 | 8 | . | . | -7 | 100* | 100* | Full FLuc ctr=51*
CCN(CC)S(=O)(=O)c1ccc(S(=O)(=O)NCC2CCCO2)cc1 (stereo not drawn) | -16 | -4 | . | -7 | -11 | -13 | .
CCCCNc1c(-c2ccc(SC(C)CC)cc2)nc2cnccn12 (stereo not drawn) | . | . | 14 | 107* | . | 52* | 11
COc1ccc(OC)c(/C=N\NC(=O)c2ccc(-c3ccccc3)cc2)c1 | . | . | 0 | -2 | 20 | 4 | .
CC1CCCCN1S(=O)(=O)c1ccc2[nH]c(=O)cc(C(=O)NCCCN3CCCCCC3)c2c1 (stereo not drawn) | -3 | -5 | -6 | -7 | -7 | 3 | .
O=C(N/N=C/c1c[nH]c2ccccc12)c1cc(-c2ccc3ccccc3c2)n[nH]1 | -35 | 95* | 19 | 68 | 7 | 54* | 52* | Full FLuc ctr=87*
COC(=O)c1ccccc1NC(=O)CSc1nc(-c2ccco2)cc(C(F)(F)F)n1 | . | . | . | . | . | 67* | 62* | Full FLuc ctr=74*
Cc1ccc(NC(=O)/C(C#N)=C/c2cn(CC(=O)NCc3ccco3)c3ccccc23)cc1C | -44 | 0 | 22 | 37 | -2 | 68* | 50* | Full FLuc ctr=75*
Fc1cnc(Cl)nc1N1CCN(c2ccccc2)CC1 | -4 | 3 | 1 | -5 | 3 | 3 | .
CS(=O)(=O)N(CC(O)CON=C1c2ccccc2-c2ccccc21)c1ccc(F)cc1 (stereo not drawn) | 19 | 3 | . | . | -5 | 13 | .
CCn1cc(CN2CCC(n3nccc3NC(=O)c3ccccc3OC)CC2)cn1 | 33 | 9 | -1 | -8 | 4 | -5 | .
Oc1ccc2ccccc2c1N=Nc1ccccn1 | 55* | 12 | 95* | 105* | 0 | 63* | 74* | Full FLuc ctr=28
COc1ccc(/C=C/C(=O)NC(=S)NCc2ccccc2)cc1OC | 4 | -1 | -2 | -5 | 0 | 48 | .
Cc1cc(C(=O)CN2C(=O)c3ccccc3C2=O)c(C)n1Cc1cccs1 | 12 | -3 | . | -12 | 3 | 68* | 67* | Full FLuc ctr=102*
COC(=O)c1cccc(Cn2c(Cl)c(/C=N/NC(=O)c3ccco3)sc2=O)c1 | 2 | -3 | -2 | 0 | -2 | 28 | .

Screening data from PubChem BioAssay.
